Compound activity as filed in PubChem.
UHRF1 MBD2 ctr = human UHRF1 methylated DNA binding inhibitors; UHRF1 binding to methylated oligo, TR-FRET; inhibition, % at 4.4 µM; actives 0.75% (n = 370,000); AID 687016; in the data active = inhibition above about 21%;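 note: UHRF1 SRA domain binding a hemimethylated CpG hairpin DNA probe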
ARFGAP1 inhibitor = inhibits rat ARF GTPase activating protein 1 | Arfgap1-stimulated ARF1 GTP hydrolysis, GDP FP detection | inhibition, % at 16.5 µM | actives 0.26% (n = 360,000);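 active = inhibition above a per-plate limit, mean inhibition of low control wells plus 3 SD, cut at about 25% in these data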
Target sequence (Q62848 1-136 limits assumed): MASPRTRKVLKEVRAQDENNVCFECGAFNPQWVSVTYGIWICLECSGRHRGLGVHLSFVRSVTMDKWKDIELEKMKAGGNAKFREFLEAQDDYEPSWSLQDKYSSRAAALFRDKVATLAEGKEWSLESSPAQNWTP
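material = rat Arfgap1 catalytic domain, aa 1-136 | also added = human ARF1(Δ1-17)-GTP substrate | compound dosing = one concentration, 16.5 µM, DMSO 1.26% | times = GTP hydrolysis reaction 2 h at 25 °C | measured by = FP, GDP Alexa 633 tracer displaced from anti-GDP antibody, 620/688 nm | evaluation = percent inhibition of Arfgap1-stimulated GTP hydrolysis | replication = single well per compound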
ASAP1 inh = blocks human ASAP1-stimulated Arf1 GTP hydrolysis; inhibition, % at 16.5 µM; Q9ULH1; GDP FP detection; actives 0.19% (n = 360,000)
LEDGF integ inh = blocks HIV-1 LEDGF/p75-dependent DNA integration; AID 743269; actives 0.64% (n = 370,000); inhibition, % at 3.7 µM; TR-FRET IN-LEDGF/p75 DNA integration, Eu/Cy5;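 active = inhibition above the screen-wide mean plus 3 SD, cut at about 13% in these data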;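 note: signal is the Cy5 over europium emission ratio at 671 and 618 nm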
TDP2 absorb = blocks human TDP2 phosphodiesterase activity; inhibition, % at 12.8 µM; actives 0.34% (n = 370,000); recombinant TDP2, T5PNP hydrolysis, p-nitrophenol absorbance 415 nm; O95551;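 active = inhibition above the mean of all tested compounds plus 3 SD, set per campaign, cut at about 25% in these data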
Target sequence (O95551 whole entry, looked up): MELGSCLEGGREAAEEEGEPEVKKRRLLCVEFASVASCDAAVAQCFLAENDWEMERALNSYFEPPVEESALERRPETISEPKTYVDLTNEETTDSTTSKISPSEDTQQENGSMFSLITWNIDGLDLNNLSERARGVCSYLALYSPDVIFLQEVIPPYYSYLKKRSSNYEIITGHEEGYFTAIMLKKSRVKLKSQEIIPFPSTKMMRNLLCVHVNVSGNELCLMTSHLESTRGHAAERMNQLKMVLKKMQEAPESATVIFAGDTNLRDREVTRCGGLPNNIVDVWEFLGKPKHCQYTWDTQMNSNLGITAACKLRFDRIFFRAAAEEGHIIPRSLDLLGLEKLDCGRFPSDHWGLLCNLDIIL
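System: recombinant human TDP2 / Amount: 120 nM TDP2 per well / Also added: 5 mM T5PNP chromogenic substrate / Doses: 12.8 µM single point, 1% DMSO / Incubation: 2 h at 37 °C / Detection: p-Nitrophenol epi absorbance / Evaluation: % inhibition relative to enzyme-containing and enzyme-free wells / Repeats: singlicate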
MBD2 inh = MBD2-methylated oligo binding inhibition; Q9UBB5; TR-FRET, MBD2 binding to methylated oligonucleotide; inhibition, % at 4.4 µM; actives 0.31% (n = 370,000); in the data active = inhibition above about 13%
TDP2 confirm = human TDP2 inhibition, confirmation | recombinant human TDP2, absorbance read-out | inhibition, % at 12.8 µM | shares compounds with TDP2 absorb | actives 22% (n = 1,100)
Numbers stand for hits; 0 = inactive; - = no result given. The list is not random: actives were taken first. Their share in the collection is about 2%. Cut-off read from the data, not from the text of the source, unless noted: active = inhibition above about 25%; inactive = the rest.

SMILES	UHRF1 MBD2 ctr	ARFGAP1 inhibitor	ASAP1 inh	LEDGF integ inh	TDP2 absorb	MBD2 inh	TDP2 confirm
O=S(=O)(c1ccc(-c2ccon2)s1)N1CCN(CCN2CCOCC2)CC1	0	0	0	0	0	0	-
Cc1n[nH]c(C)c1S(=O)(=O)NC(C)Cc1ccccn1 (centres undefined)	0	-	-	0	0	0	-
CCOc1cc(CCNC(=O)c2cc(-c3ccccc3)c(N3CCOCC3)s2)ccc1OC	0	-	-	0	0	0	-
Cc1nn(C)c(Cl)c1C(=O)NCC(=O)O	0	0	0	0	0	0	-
CS(=O)(=O)Nc1ccc(-c2cn3cccnc3n2)cc1	0	0	0	0	26	0	0
Cc1c(O)ccc2c(CC(=O)N[C@@H](Cc3ccc(O)cc3)C(=O)O)cc(=O)oc12	0	0	0	0	31	0	0
O=C(NC1CCCC1)C1CCN(C(=O)c2cc(Cl)ccc2Cl)CC1	0	0	0	0	26	0	0
CN(C)c1cccc(C(=O)OCC(=O)NC2CCCC2)c1	0	0	0	0	26	0	0
Cc1ccc(CN2CCN(c3ccccc3)CC2)o1	0	0	0	0	26	0	0
CCN(CC)CCN1C(=O)C(=O)/C(=C(/O)c2ccc(C)cc2)C1c1cccnc1 (centres undefined)	0	0	0	0	32	0	0
CC1CC(=O)C2=C(C1)OC(N)=C(C#N)C2c1coc2ccccc2c1=O (centres undefined)	0	0	0	0	26	0	0
COc1cc2c(cc1OC)CN(C(=O)CCc1c[nH]c3ccccc13)[C@H](C(=O)O)C2	0	0	0	0	0	0	-
O=C(NCCCN1CCOCC1)c1ccc2c(c1)N(Cc1ccc(Cl)cc1)C(=O)c1ccccc1S2=O (centres undefined)	0	0	0	0	53	0	0
O=C(NC1C(=O)NNC1c1ccc(Cl)cc1)c1ccc(F)cc1 (centres undefined)	0	0	0	0	0	0	-
CCCC[C@H](C(=O)N(C)c1cccc(OC)c1)[C@@H](O)c1ccc2ccccc2c1	0	-	-	0	0	0	-
COc1ccc(Cl)cc1-c1cc(C(=O)Nc2ccccc2)[nH]n1	0	0	0	0	0	0	-
Cc1nn(-c2ccccc2)c(N)c1C1(O)C(=O)Nc2ccc([N+](=O)[O-])cc21 (centres undefined)	0	0	0	0	33	0	0
CCCCN(CC)CCNC(=O)c1cc2c(-c3ccc(Cl)cc3)nn(C)c2s1	0	0	0	0	0	0	-
Cc1ccc(OCCn2c(CCNC(=O)c3ccc(F)cc3F)nc3ccccc32)cc1	0	-	-	0	0	0	-
CCOc1ccc(N2CC(C(=O)N3CCN(C(=O)c4ccco4)CC3)CC2=O)cc1 (centres undefined)	0	0	0	0	26	0	0
COC(=O)[C@]12C[C@H](CC(=O)NCc3cccc(C(F)(F)F)c3)C(=O)N(CCC3=CCCCC3)C1=C[C@H](C(C)C)O[C@@H]2C1CC1	0	-	-	0	0	0	-
Cc1[nH]n(-c2ccccc2)c(=O)c1/C=N/N(c1ccccc1)c1ccccc1	0	0	0	0	40	0	0
Cc1[nH]n(-c2ccccc2)c(=O)c1/C=N/c1nn[nH]n1	0	0	0	0	27	0	0
CC(C)(C)C(=O)NC1CCCCN(Cc2cccc(Cl)c2)C1=O (centres undefined)	0	-	-	0	0	0	-
COc1ccc(CCn2c(N)c(C(=O)NCc3ccco3)c3nc4ccccc4nc32)cc1OC	0	0	0	0	25	0	26
SMILES	UHRF1 MBD2 ctr	ARFGAP1 inhibitor	ASAP1 inh	LEDGF integ inh	TDP2 absorb	MBD2 inh	TDP2 confirm
COc1cccc(NC2=C(NCCO)C(=O)c3ccccc3C2=O)c1	0	0	0	0	55	0	0
CCn1c(SCC(=O)Nc2ccccc2-c2ccccc2)nnc1-c1cnccn1	0	-	-	0	0	0	-
O=C(O)/C=C\c1cc2c(cc1[N+](=O)[O-])OCO2	0	0	0	0	0	0	-
C/C(=N\NC(=O)c1ccccc1)c1ccc(NC(=O)c2cccs2)cc1	0	0	0	0	0	0	-
Cc1nn(C(C)C(=O)NCc2ccco2)c(=O)c2nn(-c3ccccc3)c(C)c12 (centres undefined)	0	0	0	0	28	0	0
CCCC1=[N+](CC(=O)c2ccc(Br)cc2)CCn2cccc21	0	0	0	0	30	0	0
COc1cc(CNc2ccc(O)cc2)cc(Br)c1OCc1ccccc1	0	0	0	0	36	0	0
CC1(C)Cc2ccccc2C(Nn2cnnc2)=N1	0	0	0	0	0	0	-
Cc1[nH][nH]c(=O)c1C(c1ccc([N+](=O)[O-])cc1)c1c(C)[nH][nH]c1=O	0	0	0	0	31	0	0
O=C(NC(=O)c1ccccc1O)c1ccc2c(c1)CCO2	0	0	0	0	25	0	0
O=C(CCc1ccccc1)N[C@H]1[C@H](OC(=O)c2ccc3ccccc3n2)CCC[C@@]12C(=O)N(Cc1ccccc1)c1ccccc12	0	-	-	0	0	0	-
CCOc1ccc2[nH]c3nc(SCC(=O)OC(C)C)nnc3c2c1	0	0	0	0	25	0	0
O=S(=O)(c1ccc(-c2ccon2)s1)N1CCCC1	0	0	0	0	26	0	0
CN1c2ccccc2C(C)(C)C12C=Nc1c(ccc3ccccc13)O2 (centres undefined)	0	0	0	0	33	0	0
Cc1ccc(C(c2c(C)[nH][nH]c2=O)c2c(C)[nH][nH]c2=O)cc1	0	0	0	0	33	0	0
COc1cccc(N2CCN(Cc3cccnc3)CC2)c1	0	0	0	0	31	0	0
CCc1ccccc1NC(=O)c1cc(C)nn1-c1ccccc1	0	-	-	0	0	0	-
O=C(Nc1cccc(F)c1)c1ccc2c(c1)OCO2	0	0	0	0	0	0	-
Cc1oc2c(c1C(=O)c1ccccc1)C(=O)C(=O)c1ccccc1-2	0	0	0	0	38	0	55
Cc1ccc(Nc2nc(=O)c3cc([N+](=O)[O-])ccc3s2)cc1	0	0	0	0	0	0	-
Cc1ccc(CN2CCC[C@]3(N[C@H](c4ccccc4)[C@@H]4C(=O)N(Cc5ccccc5)C(=O)[C@@H]43)C2=O)cc1	0	0	0	0	0	0	-
COc1cccc(CNC(=O)C2CCN(c3nc(OC)nc(OC)n3)CC2)c1	0	-	-	0	0	0	-
COc1ccccc1/C=C/C(=O)Oc1cccc2cccnc12	0	0	0	0	0	0	-
COc1ccc(CCC(=O)Nc2ccc(C)c(S(=O)(=O)N(C)C)c2)cc1OC	0	0	0	0	0	0	-
